Residue numbers refer to the chain shown, from its start. Activity calls are given as the source filed them.
Legend:
[1] = system: T1, DNA topoisomerase I (Leishmania donovani (strain BPK282A1)), E9BRC0 [K430N]; assay: Effect on recombinant drug-resistant Leishmania donovani LdDR50 topoisomerase 1b large subunit K430N mutant-mediated cleavage of 25-mer duplex oligonucleotide at 20 uM after 30 mins by PAGE analysis
T1 sequence (whole entry): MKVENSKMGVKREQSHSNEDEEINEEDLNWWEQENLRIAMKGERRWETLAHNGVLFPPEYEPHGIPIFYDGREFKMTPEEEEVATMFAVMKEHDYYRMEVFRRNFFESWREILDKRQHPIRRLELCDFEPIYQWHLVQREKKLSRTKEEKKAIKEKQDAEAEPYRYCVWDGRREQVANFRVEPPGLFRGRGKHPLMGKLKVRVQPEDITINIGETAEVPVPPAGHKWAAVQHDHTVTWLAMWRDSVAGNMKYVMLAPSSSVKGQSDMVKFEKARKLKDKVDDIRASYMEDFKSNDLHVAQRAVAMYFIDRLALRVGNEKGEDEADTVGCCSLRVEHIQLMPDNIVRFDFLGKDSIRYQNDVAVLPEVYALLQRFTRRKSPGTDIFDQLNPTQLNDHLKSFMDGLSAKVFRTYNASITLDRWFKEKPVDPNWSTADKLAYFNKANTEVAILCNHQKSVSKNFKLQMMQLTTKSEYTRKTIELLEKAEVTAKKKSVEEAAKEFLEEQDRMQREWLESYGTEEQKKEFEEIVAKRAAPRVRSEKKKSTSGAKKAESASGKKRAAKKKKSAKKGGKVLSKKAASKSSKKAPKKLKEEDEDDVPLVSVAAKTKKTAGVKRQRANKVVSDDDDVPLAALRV
Outline: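 5′-32P-labelled 25-mer duplex (10 nM) incubated with reconstituted mutant enzyme (0.2 μM, 20-fold molar excess) and DIM 5–20 μM for 30 min (Methods 37°C; legend 23°C). Stopped with SDS, trypsin-treated, resolved on 12% denaturing polyacrylamide-urea gel; cleaved 12-mer detected by autoradiography.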

[2] = system: Leishmania donovani; assay: Effect on recombinant wild type Leishmania donovani AG83 topoisomerase 1b-mediated cleavage of 25-mer duplex oligonucleotide at 20 uM after 30 mins by PAGE analysis
Outline: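 The 5′-32P-labelled 25-mer duplex (10 nM) was incubated with 0.2 μM reconstituted WT His-tagged enzyme, a 20-fold molar enzyme excess. DIM was 0 or 5–20 μM, for 30 min. Reactions were stopped with SDS, trypsinised, and run on 12% denaturing polyacrylamide-urea gel with autoradiography. Read-out was the 12-mer cleaved product.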

[3] = system: T2, Leishmania donovani [N184S]; assay: Inhibition of recombinant drug-resistant Leishmania donovani LdDR50 topoisomerase 1b wild type large subunit and small subunit N184S mutant-mediated relaxation of supercoiled pBluescript SK(+) DNA at up to 50 uM after 30 mins using ethidium bromide staining
T2 sequence (whole entry): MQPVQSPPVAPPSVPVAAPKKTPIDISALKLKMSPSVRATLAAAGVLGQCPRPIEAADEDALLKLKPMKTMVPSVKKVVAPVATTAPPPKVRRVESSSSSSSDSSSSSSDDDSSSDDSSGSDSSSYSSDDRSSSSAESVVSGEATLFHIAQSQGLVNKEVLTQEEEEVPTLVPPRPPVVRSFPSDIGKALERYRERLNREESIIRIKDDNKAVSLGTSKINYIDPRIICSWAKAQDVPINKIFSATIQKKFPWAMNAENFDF
Outline: (§1)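 Reconstituted recombinant enzyme (30 fmol) with 90 fmol supercoiled pBluescript SK(+) DNA (3:1 DNA:enzyme), 30 min at 37°C with DIM (1–50 μM for fully mutant enzyme; 10 μM for single-site mutants); 4% DMSO vehicle control. Products on 1% agarose, ethidium bromide (0.5 μg/ml) stained; supercoiled monomer band quantified.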

[4] = system: Leishmania donovani; assay: Antimicrobial activity against wild type Leishmania donovani AG83 transfected with drug-resistant Leishmania donovani LdDR50 topoisomerase 1 F270L, K430N mutant in large subunit and N184S mutant in small subunit assessed as inhibition of parasite growth at 20 uM after 24 hrs by MTT assay; format: functional, organism-based
Outline: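 WT promastigotes transfected by electroporation with mutant large-subunit (pXG-HYG, hygromycin selection) and/or small-subunit (pXG-GFP2+, G418 selection) topoisomerase I genes. Grown with DIM 1–20 μM for 24 h; MTT read-out, growth as % of optical density of untreated WT parasites.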

[5] = molecular target: DNA topoisomerase I (Leishmania donovani (strain BPK282A1), UniProt E9BRC0, F270L/K430N); assay: Binding affinity to recombinant drug-resistant Leishmania donovani LdDR50 topoisomerase 1b large subunit F270L, K430N mutant after 24 hrs by equilibrium dialysis method
Outline: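 Recombinant His-tagged subunits expressed in E. coli BL21(DE3) pLysS, purified on Ni-NTA then phosphocellulose, reconstituted 1:1. Enzyme 200 μM with DIM 1–20 μM in 20 mM Tris-HCl pH 7.5, 50 mM NaCl, 10 mM MgCl2 for 30 min at 37°C, then dialysed (12–14 kDa cutoff) 24 h at 25°C. Free DIM measured by absorbance (ε 6.6 × 10^4 M−1); KD from saturation plot.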

[6] = system: T3, Leishmania donovani [K430N]; assay: Inhibition of recombinant drug-resistant Leishmania donovani LdDR50 topoisomerase 1b wild type small subunit and large subunit K430N mutant-mediated relaxation of supercoiled pBluescript SK(+) DNA at up to 50 uM after 30 mins using ethidium bromide staining; outline: as §1
T3 sequence (whole entry): T1 sequence (whole entry)

[7] = system: T4, Leishmania donovani [F270L]; assay: Inhibition of recombinant drug-resistant Leishmania donovani LdDR50 topoisomerase 1b wild type small subunit and large subunit F270L mutant-mediated relaxation of supercoiled pBluescript SK(+) DNA at up to 50 uM after 30 mins using ethidium bromide staining; outline: as §1
T4 sequence (whole entry): T1 sequence (whole entry) with F270L, N430K

`c1ccc2c(Cc3c[nH]c4ccccc34)c[nH]c2c1` [ARUNDINE] was tested, and the Activity [1] was “Active”, the Activity [2] was “Active” and the inhibition [3] was “Active”. The Activity [4] was “inactive”, the Kd [5] was 760 µM and the inhibition [6] was “Active”. The inhibition [7] was “inactive”.

Reference: ChEMBL document CHEMBL1687733, “Topoisomerase I gene mutations at F270 in the large subunit and N184 in the small subunit contribute to the resistance mechanism of the unicellular parasite Leishmania donovani towards 3,3'-diindolylmethane” (Antimicrob Agents Chemother, 2009)
